In ChEMBL document CHEMBL2176949 (J Med Chem, 2012):
Values belong to the molecule of their own block, whether it stands above or below them.

Assays:
[1] = biological target: T1, Neuronal acetylcholine receptor; alpha3/beta4 (Homo sapiens, UniProt P30926+P32297); assay: Displacement of [3H]epibatidine from human alpha3beta4 nAChR expressed in human SH-SY5Y cells; format: cell-based
Outline: (§1)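 Binding to membranes from the cell lines: homogenised in PBS pH 7.4, spun at 40000g for 20 min at 4 °C, then incubated 2 h on ice in PBS with competitor (0.001 nM to 100 μM) and radioligand. Filters washed in ice-cold PBS and counted by scintillation. IC50 from nonlinear regression; Ki by Cheng-Prusoff. Minimum of three assays, ± SEM.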

[2] = biological target: T2, Neuronal acetylcholine receptor; alpha4/beta2 (Homo sapiens, UniProt P17787+P43681); assay: Displacement of [3H]nicotine from human alpha4beta2 nAChR expressed in human SH-EP1 cells; format: cell-based; outline: as §1
[3] = biological target: Neuronal acetylcholine receptor subunit alpha-7 (Homo sapiens, UniProt P36544); assay: Displacement of [3H]epibatidine from human alpha7 nAChR expressed in human HEK/RIC3 cells; format: cell-based; outline: as §1
[4] = biological target: T1, Neuronal acetylcholine receptor; alpha3/beta4; assay: Agonist activity at human alpha3beta4 nAChR expressed in human SH-SY5Y cells assessed as increase in calcium flux by FLIPR; format: functional, cell-based
[5] = biological target: T2, Neuronal acetylcholine receptor; alpha4/beta2; assay: Agonist activity at human alpha4beta2 nAChR low sensitivity form expressed in human SH-EP1 cells assessed as increase in calcium flux by FLIPR relative to 10 uM nicotine; format: functional, cell-based
[6] = biological target: T2, Neuronal acetylcholine receptor; alpha4/beta2; assay: Agonist activity at human alpha4beta2 nAChR high sensitivity form expressed in human SH-EP1 cells assessed as increase in calcium flux by FLIPR; format: functional, cell-based
[7] = biological target: T2, Neuronal acetylcholine receptor; alpha4/beta2; assay: Agonist activity at human alpha4beta2 nAChR high sensitivity form expressed in human SH-EP1 cells assessed as increase in calcium flux by FLIPR relative to 10 uM nicotine; format: functional, cell-based
[8] = biological target: T1, Neuronal acetylcholine receptor; alpha3/beta4; assay: Agonist activity at human alpha3beta4 nAChR expressed in human SH-SY5Y cells assessed as increase in calcium flux by FLIPR relative to 10 uM nicotine; format: functional, cell-based
[9] = biological target: T2, Neuronal acetylcholine receptor; alpha4/beta2; assay: Agonist activity at human alpha4beta2 nAChR low sensitivity form expressed in human SH-EP1 cells assessed as increase in calcium flux by FLIPR; format: functional, cell-based

T1 sequence (P30926 whole entry): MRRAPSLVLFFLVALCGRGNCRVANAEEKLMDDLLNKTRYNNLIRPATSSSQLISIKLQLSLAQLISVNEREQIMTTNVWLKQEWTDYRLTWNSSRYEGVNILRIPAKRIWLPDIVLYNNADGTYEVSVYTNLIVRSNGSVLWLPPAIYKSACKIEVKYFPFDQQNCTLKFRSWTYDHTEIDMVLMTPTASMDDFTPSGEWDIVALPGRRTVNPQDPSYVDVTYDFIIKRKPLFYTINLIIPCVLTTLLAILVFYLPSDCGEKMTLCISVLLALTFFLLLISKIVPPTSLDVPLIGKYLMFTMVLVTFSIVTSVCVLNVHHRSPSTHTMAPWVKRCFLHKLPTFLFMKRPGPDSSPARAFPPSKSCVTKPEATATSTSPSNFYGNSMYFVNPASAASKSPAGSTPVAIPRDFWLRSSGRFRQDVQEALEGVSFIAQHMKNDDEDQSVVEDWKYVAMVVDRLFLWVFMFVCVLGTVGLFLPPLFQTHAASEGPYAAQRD
T1 sequence (P32297 whole entry): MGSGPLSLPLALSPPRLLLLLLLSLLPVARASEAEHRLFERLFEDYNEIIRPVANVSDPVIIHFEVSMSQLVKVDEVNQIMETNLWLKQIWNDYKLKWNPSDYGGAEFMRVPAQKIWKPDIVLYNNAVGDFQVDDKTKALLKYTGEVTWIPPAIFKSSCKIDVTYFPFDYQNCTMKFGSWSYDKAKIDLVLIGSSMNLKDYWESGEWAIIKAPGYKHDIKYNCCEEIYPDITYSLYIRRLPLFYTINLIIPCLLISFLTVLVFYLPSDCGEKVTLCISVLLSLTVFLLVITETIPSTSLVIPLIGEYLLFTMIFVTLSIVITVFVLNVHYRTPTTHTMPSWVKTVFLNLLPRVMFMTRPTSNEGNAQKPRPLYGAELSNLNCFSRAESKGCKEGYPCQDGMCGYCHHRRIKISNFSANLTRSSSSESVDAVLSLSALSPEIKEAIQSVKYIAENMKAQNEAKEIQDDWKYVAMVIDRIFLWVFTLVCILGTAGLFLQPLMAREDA
Neuronal acetylcholine receptor subunit alpha-7, sequence (P36544 whole entry): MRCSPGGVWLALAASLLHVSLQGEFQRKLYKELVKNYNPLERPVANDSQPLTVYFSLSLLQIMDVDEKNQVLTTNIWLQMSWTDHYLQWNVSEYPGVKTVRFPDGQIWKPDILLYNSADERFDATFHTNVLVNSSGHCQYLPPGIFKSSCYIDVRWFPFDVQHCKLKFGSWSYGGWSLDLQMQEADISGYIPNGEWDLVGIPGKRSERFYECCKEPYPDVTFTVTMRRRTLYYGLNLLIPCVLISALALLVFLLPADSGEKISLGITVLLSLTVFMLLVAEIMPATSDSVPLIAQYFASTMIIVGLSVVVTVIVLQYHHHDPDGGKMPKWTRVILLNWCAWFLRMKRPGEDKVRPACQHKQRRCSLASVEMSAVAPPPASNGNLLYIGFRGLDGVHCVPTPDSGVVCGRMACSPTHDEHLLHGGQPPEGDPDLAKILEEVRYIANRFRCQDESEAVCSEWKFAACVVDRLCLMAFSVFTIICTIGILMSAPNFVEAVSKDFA
T2 sequence (P17787 whole entry): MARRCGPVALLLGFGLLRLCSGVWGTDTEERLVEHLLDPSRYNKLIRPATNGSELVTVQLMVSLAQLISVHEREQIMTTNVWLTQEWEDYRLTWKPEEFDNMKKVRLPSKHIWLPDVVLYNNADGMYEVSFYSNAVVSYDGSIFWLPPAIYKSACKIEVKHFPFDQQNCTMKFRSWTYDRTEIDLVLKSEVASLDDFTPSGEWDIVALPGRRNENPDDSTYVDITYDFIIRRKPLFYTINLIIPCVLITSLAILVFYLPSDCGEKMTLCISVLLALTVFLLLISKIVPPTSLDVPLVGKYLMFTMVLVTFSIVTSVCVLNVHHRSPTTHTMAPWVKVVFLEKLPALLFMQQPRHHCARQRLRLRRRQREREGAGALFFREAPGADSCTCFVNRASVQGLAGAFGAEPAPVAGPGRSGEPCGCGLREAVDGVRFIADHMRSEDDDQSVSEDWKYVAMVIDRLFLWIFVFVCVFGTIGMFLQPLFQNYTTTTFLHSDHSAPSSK
T2 sequence (P43681 whole entry): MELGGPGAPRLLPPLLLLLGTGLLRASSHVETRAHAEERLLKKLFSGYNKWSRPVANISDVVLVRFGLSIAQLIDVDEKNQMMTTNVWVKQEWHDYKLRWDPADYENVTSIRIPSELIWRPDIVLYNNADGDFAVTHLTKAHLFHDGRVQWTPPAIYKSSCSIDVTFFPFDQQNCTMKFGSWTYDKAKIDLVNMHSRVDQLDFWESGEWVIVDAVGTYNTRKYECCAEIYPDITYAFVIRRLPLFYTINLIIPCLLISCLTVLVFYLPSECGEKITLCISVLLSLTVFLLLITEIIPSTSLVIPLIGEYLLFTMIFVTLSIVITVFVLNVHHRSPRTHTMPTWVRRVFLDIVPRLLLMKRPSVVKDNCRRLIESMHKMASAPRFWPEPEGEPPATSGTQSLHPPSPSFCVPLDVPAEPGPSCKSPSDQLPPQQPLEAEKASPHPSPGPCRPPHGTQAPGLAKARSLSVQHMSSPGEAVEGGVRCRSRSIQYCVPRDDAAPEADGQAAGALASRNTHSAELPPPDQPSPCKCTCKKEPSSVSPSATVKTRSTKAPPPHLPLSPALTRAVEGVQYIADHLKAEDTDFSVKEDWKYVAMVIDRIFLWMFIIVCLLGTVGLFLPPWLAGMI

Compound: CN1CC2C=C(c3cnccc3Cl)CC(C2)C1 (stereo not given)
Ki [1]: 7230 nM
Ki [2]: 1160 nM
Ki [3]: 1420 nM

Compound: Cc1ccc(C2=CC3CNCC(C2)C3)cn1 (stereo not given)
EC50 [4]: 93 nM
Ki [1]: 25 nM
%max [5]: 112%
EC50 [6]: 75 nM
%max [7]: 107%
%max [8]: 149%
Ki [2]: 0.3 nM
Ki [3]: 80 nM
EC50 [9]: 79 nM

Compound: Clc1ccncc1C1=CC2CNCC(C1)C2 (stereo not given)
EC50 [4]: 377 nM
Ki [1]: 128 nM
%max [5]: 12.8%
EC50 [6]: 2000 nM
%max [7]: 46%
%max [8]: 105%
Ki [2]: 3 nM
Ki [3]: 33 nM
EC50 [9]: > 10000 nM

Compound: CN1CC2C=C(c3cncc(Oc4ccccc4)c3)CC(C2)C1 (stereo not given)
EC50 [4]: 100 nM
Ki [1]: 8.2 nM
%max [5]: 9.5%
EC50 [6]: 183 nM
%max [7]: 42%
%max [8]: 103%
Ki [2]: 1.3 nM
Ki [3]: 17 nM
EC50 [9]: > 10000 nM

Compound: COc1ccc(C2=CC3CC(C2)CN(C)C3)cn1 (stereo not given)
EC50 [4]: 1890 nM
Ki [1]: > 10000 nM
%max [5]: 20%
EC50 [6]: 3460 nM
%max [7]: 91%
%max [8]: 61%
Ki [2]: 797 nM
Ki [3]: > 10000 nM
EC50 [9]: > 10000 nM

Compound: N#Cc1cncc(C2=C[C@@H]3CNC[C@H](C2)C3)c1
EC50 [4]: 447 nM
Ki [1]: 17 nM
%max [5]: 89%
EC50 [6]: 107 nM
%max [7]: 92%
%max [8]: 144%
Ki [2]: 0.3 nM
Ki [3]: 79 nM
EC50 [9]: 343 nM

Compound: Clc1cncc(C2=CC3CNCC(C2)C3)c1 (stereo not given)
Ki [1]: 40 nM
Ki [2]: 0.4 nM
Ki [3]: 15 nM

Compound: FC(F)(F)c1cncc(C2=CC3CNCC(C2)C3)c1 (stereo not given)
Ki [1]: 79 nM
Ki [2]: 0.7 nM
Ki [3]: 641 nM

Compound: C1=C(c2ccncc2)CC2CNCC1C2 (stereo not given)
Ki [1]: 459 nM
Ki [2]: 56 nM
Ki [3]: > 10000 nM

Compound: Clc1cccc(Oc2cncc(C3=CC4CNCC(C3)C4)c2)c1 (stereo not given)
Ki [1]: 22 nM
Ki [2]: 1 nM
Ki [3]: 13 nM

Compound: Clc1ccc(C2=CC3CNCC(C2)C3)nn1 (stereo not given)
EC50 [4]: 149 nM
Ki [1]: 73 nM
%max [5]: 160%
EC50 [6]: 80 nM
%max [7]: 118%
%max [8]: 135%
Ki [2]: 0.4 nM
Ki [3]: 77 nM
EC50 [9]: 595 nM

Compound: Clc1ccccc1Oc1cncc(C2=CC3CNCC(C2)C3)c1 (stereo not given)
Ki [1]: 26 nM
Ki [2]: 0.9 nM
Ki [3]: 39 nM

Compound: C1=C(c2cccnc2)CC2CNCC1C2 (racemic)
Ki [1]: 12 nM
Ki [2]: 0.2 nM
Ki [3]: 4 nM

Compound: Clc1ccc(C2=CC3CNCC(C2)C3)cn1 (stereo not given)
EC50 [4]: 16 nM
Ki [1]: 6.2 nM
%max [5]: 152%
EC50 [6]: 54 nM
%max [7]: 98%
%max [8]: 141%
Ki [2]: 0.4 nM
Ki [3]: 39 nM
EC50 [9]: 35 nM

Compound: CN1CC2C=C(c3cncc(Cl)c3)CC(C2)C1 (stereo not given)
Ki [1]: 1830 nM
Ki [2]: 9.6 nM
Ki [3]: 8010 nM

Compound: C1=C(c2ccc(-c3ccccc3)nc2)CC2CNCC1C2 (stereo not given)
EC50 [4]: 10900 nM
Ki [1]: 507 nM
%max [5]: 18%
EC50 [6]: > 10000 nM
%max [7]: 19%
%max [8]: 17%
Ki [2]: 105 nM
Ki [3]: 590 nM
EC50 [9]: 9660 nM

Compound: C1=C(c2cnccn2)CC2CNCC1C2 (stereo not given)
Ki [1]: 828 nM
Ki [2]: 1.1 nM
Ki [3]: 281 nM

Compound: CN1CC2C=C(c3cncc(OCc4ccccc4)c3)CC(C2)C1 (stereo not given)
Ki [1]: 711 nM
Ki [2]: 1.7 nM
Ki [3]: 4540 nM

Compound: Fc1ccc(C2=CC3CNCC(C2)C3)cn1 (stereo not given)
EC50 [4]: 99 nM
Ki [1]: 28 nM
%max [5]: 136%
EC50 [6]: 85 nM
%max [7]: 104%
%max [8]: 140%
Ki [2]: 0.4 nM
Ki [3]: 20 nM
EC50 [9]: 85 nM

Compound: COc1ccccc1Oc1cncc(C2=CC3CNCC(C2)C3)c1 (stereo not given)
Ki [1]: 56 nM
Ki [2]: 1 nM
Ki [3]: 30 nM

Compound: COc1cc(C2=CC3CNCC(C2)C3)cnc1Cl (stereo not given)
Ki [1]: 7 nM
Ki [2]: 0.4 nM
Ki [3]: 111 nM

Compound: N#Cc1cncc(C2=CC3CNCC(C2)C3)c1 (stereo not given)
Ki [1]: 47 nM
Ki [2]: 0.6 nM
Ki [3]: 160 nM

Compound: COc1cccc(Oc2cncc(C3=CC4CNCC(C3)C4)c2)c1 (stereo not given)
Ki [1]: 15 nM
Ki [2]: 0.9 nM
Ki [3]: 13 nM

Compound: COc1cc(C2=CC3CC(C2)CN(C)C3)cnc1Cl (stereo not given)
Ki [1]: 1430 nM
Ki [2]: 4.4 nM
Ki [3]: 7570 nM

Compound: CN1CC2C=C(c3cncc(C#N)c3)CC(C2)C1 (stereo not given)
Ki [1]: 4500 nM
Ki [2]: 24 nM
Ki [3]: > 10000 nM

Compound: COc1ccc(C2=CC3CNCC(C2)C3)cn1 (stereo not given)
Ki [1]: 328 nM
Ki [2]: 0.4 nM
Ki [3]: 1850 nM

Compound: Fc1cncc(C2=CC3CNCC(C2)C3)c1 (stereo not given)
Ki [1]: 39 nM
Ki [2]: 0.3 nM
Ki [3]: 3.6 nM

Compound: CN1CC2C=C(c3ccc(Cl)nc3)CC(C2)C1 (stereo not given)
Ki [1]: 986 nM
Ki [2]: 22 nM
Ki [3]: 6530 nM

Compound: CNCC/C=C/c1cccnc1 [RIVANICLINE]
Ki [1]: 5400 nM
Ki [2]: 26 nM
Ki [3]: 8000 nM

Compound: CN1CC2C=C(c3cncc(F)c3)CC(C2)C1 (stereo not given)
Ki [1]: 1640 nM
Ki [2]: 13 nM
Ki [3]: 1010 nM

Compound: C1=C(c2cncc(-c3ccccc3)c2)CC2CNCC1C2 (stereo not given)
EC50 [4]: 181 nM
Ki [1]: 17 nM
%max [5]: 5.3%
EC50 [6]: 85 nM
%max [7]: 33%
%max [8]: 61%
Ki [2]: 0.8 nM
Ki [3]: 3220 nM
EC50 [9]: > 10000 nM

Compound: N#Cc1cncc(C2=C[C@H]3CNC[C@@H](C2)C3)c1
EC50 [4]: 355 nM
Ki [1]: 15 nM
%max [5]: 88%
EC50 [6]: 256 nM
%max [7]: 95%
%max [8]: 136%
Ki [2]: 0.3 nM
Ki [3]: 73 nM
EC50 [9]: 4190 nM

Compound: N#Cc1ccncc1C1=CC2CNCC(C1)C2 (stereo not given)
EC50 [4]: 166 nM
Ki [1]: 103 nM
%max [5]: 27%
EC50 [6]: 3250 nM
%max [7]: 55%
%max [8]: 130%
Ki [2]: 2.8 nM
Ki [3]: 330 nM
EC50 [9]: > 10000 nM

Compound: CN1CC2C=C(c3ccc(F)nc3)CC(C2)C1 (stereo not given)
EC50 [4]: > 10000 nM
Ki [1]: 1300 nM
%max [5]: 9.4%
EC50 [6]: > 10000 nM
%max [7]: 22%
%max [8]: 25%
Ki [2]: 18 nM
Ki [3]: 1300 nM
EC50 [9]: > 10000 nM

Compound: C1=C(c2cncnc2)CC2CNCC1C2 (stereo not given)
EC50 [4]: 198 nM
Ki [1]: 58 nM
%max [5]: 145%
EC50 [6]: 240 nM
%max [7]: 116%
%max [8]: 147%
Ki [2]: 0.2 nM
Ki [3]: 19 nM
EC50 [9]: 162 nM

Compound: Fc1cncc(C2=C[C@@H]3CNC[C@H](C2)C3)c1
EC50 [4]: 111 nM
Ki [1]: 5.4 nM
%max [5]: 120%
EC50 [6]: 34 nM
%max [7]: 112%
%max [8]: 153%
Ki [2]: 0.2 nM
Ki [3]: 1.6 nM
EC50 [9]: 36 nM

Compound: c1cncc(N2CC3CNCC(C3)C2)c1
Ki [1]: 6.6 nM
Ki [2]: 0.1 nM
Ki [3]: 1.6 nM

Compound: COc1ccc(Oc2cncc(C3=CC4CNCC(C3)C4)c2)cc1 (stereo not given)
Ki [1]: 27 nM
Ki [2]: 1.4 nM
Ki [3]: 23 nM

Compound: Fc1cncc(C2=C[C@H]3CNC[C@@H](C2)C3)c1
EC50 [4]: 155 nM
Ki [1]: 8.3 nM
%max [5]: 119%
EC50 [6]: 29 nM
%max [7]: 100%
%max [8]: 140%
Ki [2]: 0.2 nM
Ki [3]: 3.3 nM
EC50 [9]: 50 nM

Compound: COc1cncc(C2=CC3CC(C2)CN(C)C3)c1 (stereo not given)
EC50 [4]: 3640 nM
Ki [1]: 596 nM
%max [5]: 15%
EC50 [6]: 2660 nM
%max [7]: 19%
%max [8]: 27%
Ki [2]: 0.6 nM
Ki [3]: 605 nM
EC50 [9]: 5130 nM

Compound: Fc1ccc(Oc2cncc(C3=CC4CNCC(C3)C4)c2)cc1 (stereo not given)
Ki [1]: 31 nM
Ki [2]: 0.6 nM
Ki [3]: 7.2 nM

Compound: COc1cncc(C2=CC3CNCC(C2)C3)c1 (stereo not given)
EC50 [4]: 105 nM
Ki [1]: 14.3 nM
%max [5]: 100%
EC50 [6]: 49 nM
%max [7]: 72%
%max [8]: 145%
Ki [2]: 0.3 nM
Ki [3]: 4.6 nM
EC50 [9]: 53 nM

Compound: Clc1ccc(Oc2cncc(C3=CC4CNCC(C3)C4)c2)cc1 (stereo not given)
Ki [1]: 40 nM
Ki [2]: 1.9 nM
Ki [3]: 23 nM

Compound: CN1CC2C=C(c3cnccc3C#N)CC(C2)C1 (stereo not given)
Ki [2]: 3420 nM
Ki [3]: 4850 nM

Compound: C1=C(c2cncc(OCc3ccccc3)c2)CC2CNCC1C2 (stereo not given)
Ki [1]: 44 nM
Ki [2]: 0.7 nM
Ki [3]: 43.9 nM

Ki [1]: 5740 nM
Ki [2]: 85 nM
Ki [3]: > 10000 nM
Compound: C1=C(c2ccc3nccnc3c2)CC2CNCC1C2 (stereo not given)
